Test results reported in ChEMBL document CHEMBL4312029, “Structure-activity relationship studies and in vitro and in vivo anticancer activity of novel 3-aroyl-1,4-diarylpyrroles against solid tumors and hematological malignancies” (Eur J Med Chem, 2020).
pIC50: −log10 of the molar value. Calls of active or inactive are those of the source. The calls are words filed in the database; no cut-off is given here.

How the values were obtained:
Homo sapiens = species on record: Homo sapiens; assay: (§1) Cytotoxicity against human U343MG cells assessed as reduction in cell viability incubated for 72 hrs by MTS assay; type: functional, cell-based
Summary of the method: (§2)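 Increasing concentrations applied to glioblastoma and neuroblastoma lines to give dose-response viability curves; cytotoxic IC50 from triplicate experiments. Incubation 48 h, except U343MG at 72 h.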

[1] = as §1; type: functional, cell-based; settings: U-343MG; summary of the method: as §2
PBMC = assay: Cytotoxicity against human PBMC assessed as cell viability by MTT assay; type: cell-based
KBM5 [2] = assay: Induction of apoptotic cell death in human KBM5 cells expressing IM-resistant Bcr/Abl T315I mutant at 10 nM incubated for 48 hrs by Annexin V-staining based flow cytometry; type: functional
Summary of the method: (§3)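 KBM5-WT and KBM5-T315I cells exposed 48 h to 10 nM test compound alone or combined with 10 nM nilotinib (nilotinib alone as comparator). Apoptotic cells quantified by annexin V staining and flow cytometry; triplicate.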

HT-29 = assay: Cytotoxicity against human HT-29 cells assessed as reduction in cell viability incubated for 48 hrs by MTT assay; type: functional, cell-based
KBM5 [3] = assay: Cytotoxicity against human KBM5 cells expressing IM- sensitive wild type Bcr/Abl assessed as reduction in cell viability incubated for 48 hrs by MTT assay; type: functional, cell-based; settings: KBM5, 48 h
MCF7 = assay: Cytotoxicity against human MCF7 cells assessed as reduction in cell growth incubated for 96 hrs by MTT assay; type: functional, cell-based; settings: MCF7, 96 h
Summary of the method: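 Growth inhibition of human breast carcinoma cells, reported as IC50; run in duplicate or triplicate.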

KBM5 [4] = assay: Induction of apoptotic cell death in human KBM5 cells expressing IM-sensitive wild type Bcr/Abl at 10 nM incubated for 48 hrs by Annexin V-staining based flow cytometry; type: functional; summary of the method: as §3
[5] = Cytotoxicity against human SK-N-BE(2)C cells assessed as reduction in cell viability incubated for 48 hrs by MTT assay; type: functional, cell-based; summary of the method: as §2
KBM5 [6] = assay: Potentiation of NLT-induced apoptotic cell death in human KBM5 cells expressing IM-sensitive wild type Bcr/Abl at 10 nM co-incubated with NLT for 48 hrs by Annexin V-staining based flow cytometry; type: functional
Summary of the method: (§4)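 KBM5-WT or KBM5-T315I CML cells treated 48 h with 10 nM nilotinib, with or without 10 nM test compound (each agent alone also run). Apoptosis measured by annexin V staining and flow cytometry, read as percentage of apoptotic cells. Triplicate experiments.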

Tubulin (Homo sapiens) = Tubulin (Homo sapiens) (UniProt P68371+Q9H4B7+P0DPH7+P68366+Q13509+Q71U36+P04350+Q3ZCM7+P07437+P68363+Q9BQE3+Q6PEY2+Q13885+Q9BVA1+Q9BUF5); assay: Inhibition of [3H]colchicine binding to tubulin (unknown origin) at 5 uM incubated for 10 mins by DEAE-cellulose filter method relative to control; type: protein-complex assay
KU812 cell line = assay: Cytotoxicity against human KU812 cells expressing IM- sensitive wild type Bcr/Abl assessed as reduction in cell viability incubated for 48 hrs by MTT assay; type: functional, cell-based; settings: KU812, 48 h
[7] = Cytotoxicity against IM resistant human LAMA84-r cells assessed as reduction in cell viability incubated for 48 hrs by MTT assay; type: functional, cell-based
[8] = Cytotoxicity against human LAMA84-s cells expressing IM-sensitive wild type Bcr/Abl assessed as reduction in cell viability incubated for 48 hrs by MTT assay; type: functional, cell-based
Tubulin = assay: Inhibition of tubulin polymerization (unknown origin) incubated for 15 mins followed by GTP addition and measured for 20 mins by spectrophotometry; type: protein-complex assay, Homo sapiens
Summary of the method: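 Tubulin assembly assay with tubulin at 10 µM. IC50 for inhibition of polymerization; run in duplicate or triplicate.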

U-87 MG = assay: Cytotoxicity against human U87MG cells assessed as reduction in cell viability incubated for 48 hrs by MTS assay; type: functional, cell-based, U-87MG ATCC; summary of the method: as §2
KBM5 [9] = assay: Cytotoxicity against human KBM5 cells expressing IM-resistant Bcr/Abl T315I mutant assessed as reduction in cell viability incubated for 48 hrs by MTT assay; type: functional, cell-based; settings: KBM5, 48 h
T98G = assay: Cytotoxicity against human T98G cells assessed as reduction in cell viability incubated for 48 hrs by MTS assay; type: functional, cell-based; summary of the method: as §2
SW-620 = assay: Cytotoxicity against human SW620 cells assessed as reduction in cell viability incubated for 48 hrs by MTT assay; type: functional, cell-based
SW480 = assay: Cytotoxicity against human SW480 cells assessed as reduction in cell viability incubated for 48 hrs by MTT assay; type: functional, cell-based
KBM5 [10] = assay: Potentiation of NLT-induced apoptotic cell death in human KBM5 cells expressing IM-resistant Bcr/Abl T315I mutant at 10 nM co-incubated with NLT for 48 hrs by Annexin V-staining based flow cytometry; type: functional; summary of the method: as §4
HCT-116 = assay: Cytotoxicity against human HCT116 cells assessed as reduction in cell viability incubated for 48 hrs by MTT assay; type: functional, cell-based
[11] = Cytotoxicity against human SK-N-BE cells assessed as reduction in cell viability incubated for 48 hrs by MTT assay; type: functional, cell-based; summary of the method: as §2
T-24 = assay: Cytotoxicity against human T24 cells assessed as reduction in cell viability incubated for 48 hrs by MTT assay; type: functional, cell-based; settings: T-24, 48 h

## COc1cc(C(=O)c2cn(-c3ccc(N)cc3)cc2-c2ccc(N)cc2)cc(OC)c1OC
Homo sapiens
  inhibition: Dose-dependent effect
[1]
  Emax: 34%
  pIC50: 7.66 to 7.67
PBMC
  Activity: Non-Toxic
KBM5 [2]
  Activity: Active
HT-29
  inhibition: Dose-dependent effect
HT-29; HT-29, 48 h
  pIC50: 7.47
KBM5 [3]
  pIC50: 8.00
MCF7
  pIC50: 7.82
KBM5 [4]
  Activity: Active
[5]
  pIC50: 6.83
KBM5 [6]
  Activity: 50 - 90%
Tubulin (Homo sapiens)
  inhibition: 87%
KU812 cell line
  pIC50: 8.30
[7]
  pIC50: 8.00
[8]
  pIC50: 8.10
Tubulin
  pIC50: 6.42
U-87 MG
  Emax: 31.8%
  pIC50: 7.32
U-87 MG; U-87MG ATCC
  inhibition: Dose-dependent effect
KBM5 [9]
  pIC50: 7.92
T98G
  Emax: 36.2%
  pIC50: 7.61 to 7.62
  inhibition: Dose-dependent effect
SW-620
  inhibition: Dose-dependent effect
SW-620; SW-620, 48 h
  pIC50: 7.21
SW480
  inhibition: Dose-dependent effect
SW480; SW480, 48 h
  pIC50: 6.82
KBM5 [10]
  Activity: 50 - 90%
HCT-116
  inhibition: Dose-dependent effect
HCT-116; HCT-116, 48 h
  pIC50: 7.39
[11]
  pIC50: 6.52
T-24
  pIC50: 7.24
